Changes are numbered by the printed parent chain. Where two headings read alike, the source gives them in different places.
Key:
[1] = test system: CHM12 (RETα except for mid-S1 through S4); assay: Genistein inhibition of closed chimeric channel CHM12; assay type: biochemical, bovine/rat; settings: closed channels
Summary of the method: (§1)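 Chimeric RETα/OLFα channels were expressed in Xenopus oocytes (50 nl of 50 ng/μl RNA, 2–7 d), and the vitelline membrane was removed. Inside-out patches were bathed in symmetrical 115 mM NaCl, 5 mM EGTA, 1 mM EDTA, 5 mM HEPES, pH 7.5, held at −75 mV. Test compound was preapplied 1 min to closed channels, then saturating 2 mM cGMP; residual current normalized to Imax.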

[2] = test system: CHM17 (RETα with the OLFα cyclic nucleotide–binding domain); assay: Genistein inhibition of closed chimeric channel CHM17; assay type: biochemical, bovine/rat; settings: closed channels
Summary of the method: as §1

[3] = molecular target: T1, CHM23 (OLFα with RETα part of pore, S6 and part of C-linker) (Rattus norvegicus, UniProt Q00195, C329S/E325K/E350S/F357A/H396Q/I327V/I356V/K348R/K390R/L353F/Q399H/T383A/V373I/V394I); assay: Genistein inhibition of closed chimeric channel CHM23; assay type: biochemical, bovine/rat
T1 sequence (Q00195 1-664 E325K/I327V/C329S/K348R/E350S/L353F/I356V/F357A/V373I/T383A/K390R/V394I/H396Q/Q399H): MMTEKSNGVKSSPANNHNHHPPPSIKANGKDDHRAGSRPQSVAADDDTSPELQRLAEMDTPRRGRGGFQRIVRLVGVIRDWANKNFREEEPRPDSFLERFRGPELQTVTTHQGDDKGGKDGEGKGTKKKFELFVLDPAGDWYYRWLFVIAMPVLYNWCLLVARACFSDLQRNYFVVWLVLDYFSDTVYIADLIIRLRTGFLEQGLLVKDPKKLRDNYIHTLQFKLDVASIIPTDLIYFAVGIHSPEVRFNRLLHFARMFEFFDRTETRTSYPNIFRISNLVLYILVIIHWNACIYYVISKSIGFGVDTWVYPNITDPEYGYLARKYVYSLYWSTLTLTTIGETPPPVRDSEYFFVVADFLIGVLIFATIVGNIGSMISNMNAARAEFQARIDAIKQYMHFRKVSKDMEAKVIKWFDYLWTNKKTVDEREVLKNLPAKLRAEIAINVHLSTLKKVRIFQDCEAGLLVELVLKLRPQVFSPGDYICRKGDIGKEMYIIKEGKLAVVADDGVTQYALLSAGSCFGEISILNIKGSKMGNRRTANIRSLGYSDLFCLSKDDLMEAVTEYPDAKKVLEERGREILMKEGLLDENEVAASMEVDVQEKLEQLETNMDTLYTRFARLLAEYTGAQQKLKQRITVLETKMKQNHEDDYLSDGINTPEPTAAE
Summary of the method: as §1

[4] = molecular target: T2, CHM25 (RETα with H420 substituted with an asparagine) (Bos taurus, UniProt Q00194, H420Q); assay: Genistein inhibition of closed chimeric channel CHM25; assay type: biochemical, bovine/rat; settings: genistein applied on closed channels
T2 sequence (Q00194 1-690 H420Q): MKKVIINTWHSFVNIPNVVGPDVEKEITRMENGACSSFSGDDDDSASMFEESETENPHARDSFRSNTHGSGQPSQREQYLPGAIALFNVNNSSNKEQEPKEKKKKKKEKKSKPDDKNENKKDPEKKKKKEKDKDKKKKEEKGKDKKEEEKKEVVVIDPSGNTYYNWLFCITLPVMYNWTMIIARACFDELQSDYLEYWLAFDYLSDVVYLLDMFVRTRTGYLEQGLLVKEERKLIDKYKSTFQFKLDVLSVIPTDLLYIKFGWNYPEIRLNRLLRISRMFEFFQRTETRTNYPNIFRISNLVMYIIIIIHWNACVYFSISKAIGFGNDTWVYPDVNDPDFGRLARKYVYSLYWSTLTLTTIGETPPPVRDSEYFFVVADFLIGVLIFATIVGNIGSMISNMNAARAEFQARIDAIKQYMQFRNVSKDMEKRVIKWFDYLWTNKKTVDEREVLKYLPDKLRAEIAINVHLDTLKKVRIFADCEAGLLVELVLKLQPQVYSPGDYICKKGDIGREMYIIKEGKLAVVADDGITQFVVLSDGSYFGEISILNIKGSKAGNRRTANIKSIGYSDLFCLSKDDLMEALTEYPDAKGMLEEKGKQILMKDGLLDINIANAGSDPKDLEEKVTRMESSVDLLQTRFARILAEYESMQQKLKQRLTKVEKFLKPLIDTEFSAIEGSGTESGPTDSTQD
Summary of the method: as §1

[5] = molecular target: T3, α-subunit of the bovine retinal rod CNG channel (RETα) (Bos taurus, UniProt Q00194); assay type: biochemical; settings: for opening allosteric constant (L): L = Po/(1 − Po)
T3 sequence (Q00194 1-690): T2 sequence (Q00194 1-690 H420Q) with Q420H

[6] = after genistein application, saturating cGMP

O=c1c(-c2ccc(O)cc2)coc2cc(O)cc(O)c12 [genistein]
genistein inhibition [1]: fully inhibited | genistein inhibition [2]: complete inhibition | inhibition of closed channels [3]: 99% | genistein inhibition [4]: complete inhibition | effect on single-channel current ([5]; 100 μM genistein, saturating cGMP): unaffected | decrease in the average Po ([5]; 100 μM genistein, saturating cGMP, six patches): 39 ± 6% | Po during periods of high activity (bursty pattern) [5, 6]: 0.4–0.9 | duration of high-Po periods [5, 6]: 15 to 30 s | duration of silent periods (Po = 0) [5, 6]: 10 to 80 s | single-channel current (i) ([5]; after preexposure to 100 μM genistein, Fig. 6 A): 1.97 pA | single-channel current (i) ([5]; after preexposure to 100 μM genistein, Fig. 6 B): 1.96 pA | Po, intermediate gating mode ([5]; after preexposure to 100 μM genistein, all four patches with this mode): 0.39 ± 0.08 | decrease of L compared with control ([5]; in the presence of genistein): 30–1,000 fold | single-channel current (i) ([5]; in the presence of genistein, 2 mM cGMP, −80 mV, Fig. 5 B): 1.97 pA | open probability (Po) ([5]; in the presence of genistein, 2 mM cGMP, −80 mV, Gaussian fit, Fig. 5 B): 0.529 | free energy of channel opening (ΔGopening) ([5]; one genistein molecule): 0.24 kcal/mol | opening allosteric constant (L) ([5]; one genistein molecule bound): 0.61 | opening allosteric constant (L) ([5]; two genistein molecules bound): 0.02

— paper PMC2225614 (The Journal of General Physiology, 2001)
